Assay outcomes (PubChem)
Compounds with a hit are over-represented: about 4.1% of the library has one in this group of screens.
RGS4 act: RGS4 potentiation or activation; AID 463111; HEK293 M3R/inducible RGS4, carbachol calcium flux Fluo4; active compounds read low; 310,000 compounds, 0.92% hits; B-score at 10 µM;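 active = B-score of the integrated calcium signal more than 4 SD below the library mean, with starting fluorescence not abnormally high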;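 note: negative B-score means reduced calcium response which marks RGS4 activation or potentiation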
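Assay system: Inducible-RGS4 HEK293 cells carrying M3 receptor | Schedule: Compound preincubation 20 min at room temperature before agonist | Signal: Kinetic calcium fluorescence imaging with Fluo4-AM dye, 2 µM | Read-out basis: B score from integrated fluorescence ratio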
Kir21 inh: inhibitors of mouse Kir2.1 inward-rectifier potassium channel | P35561 | HEK293-Kir2.1, FluxOR thallium flux fluorescence; active compounds read low | B-score at 10 µM | 310,000 compounds, 0.85% hits | AID 1672;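 active = fluorescence ratio B-score at or below minus 3 SD of library scores, with starting-brightness B-score within 2 SD, cut at about -4.2 in these data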;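 note: channel flux triggered by added potassium and thallium sulfate stimulus; B-score of peak minus minimum fluorescence over baseline after thallium stimulus; more negative B-score means stronger Kir2.1 block with less thallium influx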
MrgX1 ag: human MrgX1 receptor agonism, primary screen | MrgX1-HEK293 cells, Fluo-4 calcium fluorescence, agonist mode; active compounds read high | B-score at 10 µM | 310,000 compounds, 0.44% hits | AID 588627;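 active = calcium response B-score plate-corrected fluorescence ratio at least 3 library SD, with starting fluorescence B-score inside 5 SD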
Target sequence (Q96LB2 whole entry, looked up): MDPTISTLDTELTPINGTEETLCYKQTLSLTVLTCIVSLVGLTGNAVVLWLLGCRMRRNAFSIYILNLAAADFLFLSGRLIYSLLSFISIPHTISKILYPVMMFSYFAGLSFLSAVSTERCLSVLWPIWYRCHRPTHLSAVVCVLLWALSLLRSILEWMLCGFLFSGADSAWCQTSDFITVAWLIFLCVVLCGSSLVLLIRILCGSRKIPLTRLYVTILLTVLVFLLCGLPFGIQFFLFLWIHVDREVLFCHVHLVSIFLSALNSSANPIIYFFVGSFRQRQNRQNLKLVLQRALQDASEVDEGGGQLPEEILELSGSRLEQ
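Test system: HEK293 cells stably expressing human MrgX1 receptor; Input: fifteen thousand cells per well; Dosing: compound delivered in addition one of three; Schedule: overnight seeding, then 1 h dark dye loading; Technique: Fluo-4 NW calcium fluorescence; Measure: B-scored fluorescence response ratio; Controls: positive and negative controls per plate.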
MrgX1 allo act: human MrgX1 positive allosteric modulation, primary screen; 310,000 compounds, 0.63% hits; MrgX1-HEK293, Fluo-4 calcium flux, FDSS; active compounds read high; AID 588675; B-score at 10 µM; Q96LB2;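 active = plate-corrected calcium response at least 3 library SD above typical, normal starting fluorescence, not activating the receptor alone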;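 note: compound read alongside a low EC10 to EC30 dose of BAM8-22 agonist; peak minus trough fluorescence over baseline measured at the second addition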
MrgX1 antagonist: human MrgX1 receptor antagonism, primary screen; B-score at 10 µM; AID 588676; 310,000 compounds, 1.3% hits; Q96LB2; MRGX1-HEK293 calcium flux, Fluo-4, BAM8-22 antagonism; active compounds read low;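 active = calcium-response B-score plate-corrected more than 3 library SD below zero, starting fluorescence within 5 deviations, no agonist response on first addition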;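 note: peak minus trough fluorescence over baseline after final BAM8-22 challenge near maximal dose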
RGS4 inh: human RGS4 inhibition. P49798. HEK293 M3R/RGS4 inducible, Fluo-4 calcium flux; active compounds read high; triggered by carbachol at its EC20. B-score at 10 µM. 310,000 compounds, 0.45% hits;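 active = B-score, a plate-corrected calcium signal, over three deviations above library mean, with baseline fluorescence within five deviations of library mean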;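 note: RGS4 expression induced by doxycycline in cells with stable M3 receptor; B-score is computed from the integrated fluorescence ratio over baseline after carbachol; higher B-score means a larger calcium signal and so more RGS4 inhibition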
Target sequence (P49798 whole entry, looked up): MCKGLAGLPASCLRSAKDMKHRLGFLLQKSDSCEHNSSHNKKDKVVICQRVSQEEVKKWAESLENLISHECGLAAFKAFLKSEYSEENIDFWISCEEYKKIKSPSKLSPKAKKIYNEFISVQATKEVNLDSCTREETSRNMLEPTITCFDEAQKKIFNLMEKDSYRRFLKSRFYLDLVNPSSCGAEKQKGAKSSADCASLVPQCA
RGS4 inh valid: RGS4 inhibitor validation; shares compounds with RGS4 inh; HEK293 M3R/RGS4, carbachol calcium Fluo-4 fluorescence; carbachol added at its EC20; 0 = buffer wells, 100 = carbachol control; calcium response, % at 10 µM; 1,700 compounds, 65% hits;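 active = duplicate-averaged calcium response above the buffer-only control mean plus 5 SD of those controls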;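 note: integrated fluorescence ratio F max minus min over baseline F0; higher response in RGS4-induced cells means RGS4 inhibition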
M3R Ca ctr: counter-screen for RGS4 inhibitors: effect in non-induced cells | 1,900 compounds, 20% hits | HEK293 M3R non-induced, carbachol calcium Fluo-4; submaximal (EC20) carbachol stimulus; buffer wells 0%, carbachol control wells 100% | activity (percent), % at 10 µM | AID 493000 | shares compounds with RGS4 inh; call rule not given here;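 note: RGS4 induction absent so cells express M3R without RGS4; higher means more calcium signal and flags a non-specific hit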
M3R basal Ca ctr: second RGS4 inhibitor counter-screen in uninduced cells lacking carbachol | shares compounds with RGS4 inh | HEK293 M3R/RGS4 non-induced, Fluo-4 calcium, no carbachol; normalised: buffer wells 0%, carbachol wells 100% | calcium response (agonist-mode artifact), % at 10 µM | 1,900 compounds, 22% hits | AID 493001;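 active = duplicate-averaged calcium rise in uninduced cells above buffer wells' mean plus 5 SD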
MrgX1 ag reconf: human MrgX1 agonism, re-confirmation screen; shares compounds with MrgX1 ag; MrgX1-HEK293, Fluo-4 calcium fluorescence, FDSS; activation, % at 10 µM; 600 compounds, 78% hits;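 active = calcium signal rise, corrected for plate position, at least 3 library SD high, with starting brightness within 5 such deviations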
MrgX1 allo conf: reconfirmed allosteric activator of human MrgX1 receptor; shares compounds with MrgX1 allo act; MrgX1-HEK293, Fluo-4 calcium fluorescence, FDSS; activation (ratio percentage), % at 10 µM; 1,200 compounds, 13% hits; AID 602413;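 active = ratio at least 3 SD above the weak peptide control, stable starting fluorescence, no direct agonism earlier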;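 note: compound followed by low BAM8-22 agonist challenge near EC20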
HEK293 Ca flux: MrgX1 antagonist counter-screen hit in parental HEK293 cells; shares compounds with MrgX1 antagonist; Fluo-4 calcium fluorescence, FDSS; fluorescence ratio F(max-min)/F0 at 10 µM; 4,000 compounds, 2% hits; AID 624111;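 active = duplicate-averaged calcium fluorescence ratio at least three times the standard deviation of buffer wells, a nonspecific response in parental cells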
HEK293 Ca counter: MrgX1 allosteric activator counter-screen hit in parental HEK293 cells; 4,000 compounds, 0.4% hits; parental HEK293 calcium flux, Fluo-4 fluorescence ratio; active compounds read high; fluorescence ratio F(max-min)/F0 at 10 µM; shares compounds with MrgX1 antagonist;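 active = calcium fluorescence ratio, averaged over duplicates, at least 3 SD of the buffer-well ratio, meaning a nonspecific response in receptor-free cells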;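 note: untransfected parental HEK293 lacking MrgX1 used as counterscreen for MrgX1 allosteric activators; fluorescence change taken during the second addition on a kinetic imager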
HEK293 Ca cntr2: counter-screen for MrgX1 activators: effect in parental HEK293 cells. shares compounds with MrgX1 antagonist. Fluo-4 calcium fluorescence (FDSS); active compounds read high. fluorescence ratio F(max-min)/F0 at 10 µM. 4,000 compounds, 8.7% hits. AID 624115;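 active = calcium fluorescence ratio at least three times the spread of buffer wells, meaning a non-specific response in parental cells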
Numbers without * were called inactive; i = inactive; . = no result given.

SMILES | RGS4 act | Kir21 inh | MrgX1 ag | MrgX1 allo act | MrgX1 antagonist | RGS4 inh | MrgX1 ag reconf | HEK293 Ca flux | HEK293 Ca counter | HEK293 Ca cntr2 | others
Cc1ccc(-c2cc(-c3ccc(C)cc3)[n+](C)o2)cc1 | i | 2.3 | i | i | i | i | . | . | . | .
C=Cn1c(P(=S)(N2CCOCC2)N2CCOCC2)cc2c1CCCC2 | i | 2.4 | 66* | i | i | i | i | i | i | i
COc1cc(OC)c(OC)cc1CNCCc1cccc(F)c1 | i | -0.94 | i | i | i | i | . | . | . | .
CCOc1ccc(N2C(=O)/C(=C\c3cccs3)C(=O)NC2=S)cc1 | i | 1.5 | i | i | i | i | . | . | . | . | M3R Ca ctr=i;M3R basal Ca ctr=i
CCCN1CCc2cc(O)cc3c2[C@H]1Cc1ccc(O)c(O)c1-3 | i | -2.9 | 31* | i | i | 11* | i | i | i | i | RGS4 inh valid=65%*;M3R Ca ctr=i;M3R basal Ca ctr=i
CCCCn1c(=O)c(C(=O)NC(C)c2ccccc2)c(O)c2ccccc21 (stereo not given) | i | -0.75 | i | 9.1* | i | i | . | i | 50* | i | MrgX1 allo conf=i
NNC(=O)CN1C(=O)CN=C(c2ccccc2)c2cc(Br)ccc21 | i | -0.58 | i | i | i | i | . | . | . | .
Cc1ccc(-c2cc(-c3ccc(C)cc3)[n+](-c3ccccc3)c(-c3ccc(C)cc3)c2)cc1 | -11* | -12* | 77* | i | i | i | 351%* | i | i | 82*
CCCCn1c(=O)c(C(=O)NCCc2ccccc2)c(O)c2ccccc21 | i | 0.08 | i | 8.1* | i | i | . | i | i | i | MrgX1 allo conf=i
CCN(CC)CCCN=Cc1c(O)n(CCc2ccc(F)cc2)c(=O)[nH]c1=O | i | 0.03 | i | i | i | i | . | . | . | .
CCCN1C2CCCC1CC(NC(C)=O)C2 (stereo not given) | i | 1.8 | 50* | i | i | i | i | i | i | i
NCC(O)c1cc(O)c(O)cc1F (stereo not given) | . | . | i | 6.5* | i | . | . | i | i | i | MrgX1 allo conf=i
CC(C)c1ccc(C2NCc3ccccc3-n3cccc32)cc1 (stereo not given) | i | -0.19 | i | i | i | i | . | . | . | .
Cc1cccc(CCNCc2cc3cc(C)cc(C)c3[nH]c2=O)c1 | i | -2.1 | i | i | i | i | . | . | . | .
